Active and inactive are the calls of the source.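 The calls were made as follows, unless noted: active = NADPH fluorescence slope more negative than the mean of all samples by about 3 SD, 99.7% confidence; inactive = the rest.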
Assays:
[1] = inhibitors of TNFa-induced NFkB p65 translocation, primary screen, imaging, HUVEC, MLSMR starter and 10KST1 sets (AID 438;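 active = inhibition above 20% together with a positive visual image hit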;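 also: compound added about 3h40 before a 20 min TNFalpha stimulation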;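 as to inhibition: signal is the nuclear over cytoplasmic p65 intensity ratio per well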); conditions: HUVEC TNFa-induced p65 nuclear translocation; cell count: measured here: nuclei count (cytotoxicity indicator), at 2.08 µM; inhibition: at 2 µM, stronger effect = higher value, 0% TNFa-plus-vehicle, 100% no-TNFa wells
[2] = inhibitors of E-selectin induction by TNFa, primary screen, imaging, HUVEC, immunofluorescence, MLSMR starter and 10KST1 sets (AID 487;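 active = visually confirmed hit in the image check and inhibition above 20%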;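 as to inhibition: signal is fraction of cell area covered by stained E-selectin grains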;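 as to nuclei count: 100% = median nuclei count of all wells on the same plate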); conditions: HUVEC TNFalpha-induced E-selectin immunofluorescence imaging, at 2 µM; inhibition: stronger effect = higher value; nuclei count: measured here: cell number, toxicity
[3] = DUSP6 inhibitors restoring Erk phosphorylation by chemical complementation, primary imaging in DUSP6-transfected HeLa (AID 609;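 active = compounds giving at least 50% inhibition in the cell-based MKP-3 phosphatase rescue imaging test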;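 as to inhibition: phospho-Erk level distribution per well compared with pooled transfected vehicle control wells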); conditions: HeLa MKP-3 transfected, phospho-Erk imaging KS statistic, at 10 µM, cells stimulated with TPA for 15 min
[4] = biological target: Dual specificity protein phosphatase 6 (Homo sapiens) (UniProt Q16828); assay: as above; conditions: HeLa MKP-3 transfected, phospho-Erk imaging KS statistic; at 10 µM; stronger effect = higher value; cells stimulated with TPA for 15 min
[5] = biological target: Voltage-gated potassium channel subunit beta-2 (Rattus norvegicus) (UniProt P62483); assay: KvBeta enzyme negative modulators, primary screen, biochemical, NADPH fluorescence (AID 622;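 active = fluorescence slope higher than the sample average by over 3 SD, cut at about -0.22 in these data, passing the limit was not always enough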;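 also: slope of raw intensity against log time taken from 70 to 1610 s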); conditions: recombinant KvBeta, 4-cyanobenzaldehyde reduction, at 10 µM, stronger effect = higher value
[6] = biological target: Voltage-gated potassium channel subunit beta-2 (Rattus norvegicus) (UniProt P62483); assay: KvBeta positive modulators, primary screen, biochemical, NADPH fluorescence (AID 623); conditions: Recombinant KvBeta, NADPH fluorescence decrease slope, 10 min; at 10 µM; stronger effect = lower value;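 also: fluorescence intensity change per second fitted from 20 to 320 s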
[7] = biological target: Alpha-2C adrenergic receptor (Homo sapiens) (UniProt P18825); assay: modulators of alpha2C/GIRK thallium flux, primary screen, cell-based, HEK293 alpha2C/GIRK1/2 (AID 624;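 active = fluorescence slope after compound addition differing from the mean of all screened samples at 99.7% confidence, in either direction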;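 also: slope of fluorescence ratio to pre-addition baseline per second over 15 to 24 s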); conditions: thallium flux BTC fluorescence, at 10 µM, actives lie on both sides
[8] = inhibitors of larval lipid processing in zebrafish, primary screen, whole organism, PED6 fluorescence, gall bladder and intestine (AID 686;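 active = a full or partial loss of lipid-probe fluorescence in the fish gall bladder, intestine or both, judged by eye; inactive = no fluorescence loss, or compound toxic to the fish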;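 also: larvae 5 to 7 days old with five fish per well; signal comes from phospholipase A2 cleavage of quenched PED6 carried via bile; overnight exposure to compound and PED6 before scoring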); conditions: Zebrafish larvae PED6 lipid processing, fluorescence scoring; screened at 20 µM (by protocol)
How it was run: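 Also added: quenched phospholipase substrate PED6, 100 nM final, ingested by larvae; System: zebrafish larvae, 5-7 d; Quantity: 5 larvae per well; Compound: 20 µM single dose; Schedule: overnight compound and PED6 incubation; Read-out: visual per-well fluorescence inhibition score; Measured by: By-eye fluorescence microscopy; Medium: E3.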

[9] = inhibitors of Chlamydomonas gravitaxis, primary screen, whole organism, Chlamydomonas reinhardtii, WT vs cilia-less mutant, absorbance, 96-well (AID 463189;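 active = inhibition at or above 50% relative to wild type and mutant plate controls; inactive = inhibition below 50%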;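 also: 0% = wild type cc124 cells in DMSO and 100% = ciliumless bld1 mutant cells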); conditions: OD600 absorbance, 2 days, at 10 µM, stronger effect = higher value
[10] = measured here: cell density z-score
[11] = measured here: nuclear c-Myc green intensity z-score
[12] = measured here: nuclear pErk red intensity z-score, stronger effect = higher value

Sequence of Alpha-2C adrenergic receptor (Homo sapiens) (P18825 whole entry, looked up): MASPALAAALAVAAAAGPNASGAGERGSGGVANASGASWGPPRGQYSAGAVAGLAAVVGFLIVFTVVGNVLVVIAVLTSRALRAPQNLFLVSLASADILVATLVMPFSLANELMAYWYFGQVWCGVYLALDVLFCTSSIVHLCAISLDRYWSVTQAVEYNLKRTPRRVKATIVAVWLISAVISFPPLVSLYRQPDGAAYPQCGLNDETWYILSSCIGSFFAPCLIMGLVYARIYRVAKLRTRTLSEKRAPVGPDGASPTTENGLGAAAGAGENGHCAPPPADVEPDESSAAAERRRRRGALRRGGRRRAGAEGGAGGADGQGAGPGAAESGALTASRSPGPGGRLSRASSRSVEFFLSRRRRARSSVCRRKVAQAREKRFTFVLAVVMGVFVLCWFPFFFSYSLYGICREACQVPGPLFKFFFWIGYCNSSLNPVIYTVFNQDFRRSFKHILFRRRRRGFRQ
Sequence of Dual specificity protein phosphatase 6 (Homo sapiens) (Q16828 whole entry, looked up): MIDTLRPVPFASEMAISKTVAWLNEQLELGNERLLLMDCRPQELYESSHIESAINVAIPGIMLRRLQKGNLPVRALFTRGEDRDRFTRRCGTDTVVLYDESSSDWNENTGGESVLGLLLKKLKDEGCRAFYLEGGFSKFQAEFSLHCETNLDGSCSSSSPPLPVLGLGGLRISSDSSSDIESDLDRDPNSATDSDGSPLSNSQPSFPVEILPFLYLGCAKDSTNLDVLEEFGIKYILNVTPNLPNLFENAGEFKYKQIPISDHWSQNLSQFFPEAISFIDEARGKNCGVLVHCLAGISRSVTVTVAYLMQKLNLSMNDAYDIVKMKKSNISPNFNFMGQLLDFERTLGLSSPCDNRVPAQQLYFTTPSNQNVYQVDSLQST
Sequence of Voltage-gated potassium channel subunit beta-2 (Rattus norvegicus) (P62483 whole entry, looked up): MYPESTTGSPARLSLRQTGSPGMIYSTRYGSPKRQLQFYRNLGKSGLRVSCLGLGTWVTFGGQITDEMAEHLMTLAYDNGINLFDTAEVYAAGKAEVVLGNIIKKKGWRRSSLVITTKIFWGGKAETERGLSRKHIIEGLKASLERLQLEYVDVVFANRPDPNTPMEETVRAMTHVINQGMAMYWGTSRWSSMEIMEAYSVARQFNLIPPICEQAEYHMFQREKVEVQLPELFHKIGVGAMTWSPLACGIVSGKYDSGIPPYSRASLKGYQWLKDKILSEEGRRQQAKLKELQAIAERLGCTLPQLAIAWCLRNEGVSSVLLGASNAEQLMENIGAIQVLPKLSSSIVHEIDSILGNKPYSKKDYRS

Structure (SMILES) | cell count [1] | inhibition [1] | inhibition [2] | nuclei count [2] [%] | z-score [3, 10] | z-score [3, 11] | z-score [3, 12] | inhibition [4] | fluorescence slope [5] | NADPH fluorescence slope [6] | slope [7] | outcome [8] | inhibition [9]
COCCCNC(=O)C(C#N)c1nc2ccccc2nc1N1CCCC1 (centres undefined) | 459 | 12.6% (inactive) | -130% (inactive) | 156 | 1.4 | 0.549 | -0.292 | 7.83% (inactive) | -0.000219 (active) | 0 (inactive) | 0.0065 (inactive) | inactive | -2.67% (inactive)
CC(=O)C1=C(O)C(=O)N(Cc2cccnc2)C1c1ccccc1Cl (centres undefined) | 645 | -3.5% (inactive) | -41.7% (inactive) | 140 | 1.32 | -1.67 | -1.62 | 31.1% (inactive) | -0.49 (inactive) | -0.000254 (inactive) | 0.00582 (inactive) | inactive | 10.6% (inactive)
COc1cccc(OC)c1-c1nn2c(-c3ccccc3Cl)nnc2s1 | 611 | -4.2% (inactive) | -50.2% (inactive) | 159 | 1.55 | -0.0979 | -0.298 | -6.06% (inactive) | -0.444 (inactive) | -0.000105 (inactive) | 0.00355 (inactive) | inactive | 101% (active)
COc1ccc2[nH]c(C)c(C(=O)CN3CCN(C(=O)c4ccco4)CC3)c2c1 | 567 | -7.1% (inactive) | -4.8% (inactive) | 165 | -1.11 | -0.714 | 0.0705 | -7.01% (inactive) | -0.311 (inactive) | -8.4e-06 (inactive) | 0.00523 (inactive) | inactive | -1.6% (inactive)
O=C1CC(c2ccco2)CC(O)=C1C=Nc1cc(Cl)ccc1O (centres undefined) | 416 | -17% (inactive) | -77.9% (inactive) | 152 | -1.18 | -0.564 | 1.32 | 1.04% (inactive) | -0.386 (inactive) | -5.2e-05 (inactive) | 0.00522 (inactive) | inactive | 17.7% (inactive)
CCOc1cccc(-c2nn3c(-c4ccccn4)nnc3s2)c1 | 649 | -3.2% (inactive) | -78% (inactive) | 150 | 0.204 | -0.822 | 0.934 | -9.66% (inactive) | -0.427 (inactive) | -4.9e-05 (inactive) | 0.00726 (inactive) | inactive | 23.8% (inactive)
COc1ccc(C(CC(=O)O)NC(=O)OC(C)(C)C)cc1 (centres undefined) | 352 | -12.3% (inactive) | -60.6% (inactive) | 167 | 0.0535 | 0.856 | 1.62 | -7.01% (inactive) | -0.414 (inactive) | -0.000134 (inactive) | 0.00454 (inactive) | inactive | -3.6% (inactive)
CCN(CC)CCNC(=O)c1c(C)oc2cc(Br)c(OC)cc12 | 496 | -8.7% (inactive) | -70.3% (inactive) | 112 | 2.28 | 0.845 | -0.848 | 15.8% (inactive) | -0.55 (inactive) | -3.1e-05 (inactive) | 0.0063 (inactive) | inactive | -1.94% (inactive)
COc1ccccc1-c1nnc2sc(COc3ccccc3)nn12 | 670 | -8.1% (inactive) | -201% (inactive) | 161 | 0.204 | -1.19 | 2.54 | -16.8% (inactive) | -0.444 (inactive) | -0.000151 (inactive) | 0.00451 (inactive) | inactive | 5.33% (inactive)
COc1cccc(-c2nc(NC(C)C)c3ccccc3n2)c1O | 342 | -2.3% (inactive) | -37.3% (inactive) | 152 | -0.0785 | 0.53 | 0.295 | 1.6e-07% (inactive) | -0.436 (inactive) | -0.000146 (inactive) | 0.00488 (inactive) |  | 75.4% (active)
O=C(O)CC(NCc1ccco1)C(=O)OCCc1ccccc1 (centres undefined) | 534 | -1.9% (inactive) | 6.5% (inactive) | 116 | -0.641 | 0.383 | -0.409 | -1.75% (inactive) | -0.398 (inactive) | 5.7e-06 (inactive) | 0.00596 (inactive) | inactive | 32.9% (inactive)
c1ccc(-c2nn3c(C4CCCCC4)nnc3s2)cc1 | 527 | -1.4% (inactive) | -81.3% (inactive) | 142 | -0.66 | 0.347 | 1.15 | -18.6% (inactive) | -0.435 (inactive) | -8.4e-05 (inactive) | 0.00411 (inactive) | inactive | 6.49% (inactive)
Nc1nnnn1CC(=O)OCc1cccc(Br)c1 | 351 | -7.3% (inactive) | -43.6% (inactive) | 167 | 0.909 | -0.848 | 1.13 | 1.42% (inactive) | -0.446 (inactive) | -0.000151 (inactive) | 0.00561 (inactive) | inactive | -1.03% (inactive)
Cn1nnnc1SCC(=O)NCC(=O)c1ccccc1 | 527 | -4.5% (inactive) | -74.2% (inactive) | 146 | 0.246 | -1.91 | 0.111 | -7.01% (inactive) | -0.527 (inactive) | -6.9e-05 (inactive) | 0.00467 (inactive) | inactive | 10.2% (inactive)
COc1ccc(-c2oc3ncn4nc(COc5ccccc5)nc4c3c2-c2ccc(OC)cc2)cc1 | 621 | -7.9% (inactive) | -75% (inactive) | 194 | -0.444 | -0.952 | -0.924 | -15% (inactive) | -0.327 (inactive) | -1.2e-05 (inactive) | 0.0133 (inactive) | inactive | -3.79% (inactive)
N#CCSc1nc2c(cc1C#N)CCCCCC2 | 603 | -18.1% (inactive) | 46.1% (inactive) | 147 | 0.833 | -0.157 | -0.809 | 2.92% (inactive) | -0.354 (inactive) | -8.7e-06 (inactive) | 0.0055 (inactive) | inactive | 19.7% (inactive)
Cc1cc(N2C(=O)C(=O)/C(=C(/O)c3ccccc3)C2c2cccc(Br)c2)no1 (centres undefined) | 298 | -10.2% (inactive) | -43.8% (inactive) | 93.2 | 0.294 | -0.11 | 0.565 | 1.6e-07% (inactive) | -0.473 (inactive) | -3.5e-05 (inactive) | 0.00638 (inactive) |  | -10.3% (inactive)
CC1CN(C2CCN(S(=O)(=O)c3ccc4ccccc4c3)CC2)CC(C)O1 (centres undefined) | 396 | -19.4% (inactive) | -273% (inactive) | 173 | 0.701 | -1.69 | 1.26 | -0.159% (inactive) | -0.389 (inactive) | -3.5e-05 (inactive) | 0.00656 (inactive) | inactive | 110% (active)
Cc1ccc2[nH]c3c(c2c1)CN(C(=O)CN1CCCc2ccccc21)CC3 | 557 | -8.1% (inactive) | -104% (inactive) | 142 | -0.606 | -1.61 | -0.633 | 2.92% (inactive) | -0.439 (inactive) | -7.1e-05 (inactive) | 0.00496 (inactive) | active; weak signal in gallbladder and intestine | 15.5% (inactive)
O=c1[nH]c(=O)n(Cc2ccco2)c2c1C(C(F)(F)F)(C(F)(F)F)N=C(c1ccco1)N2 | 505 | -2.5% (inactive) | -212% (inactive) | 132 | -0.683 | -0.978 | -0.242 | 1.75% (inactive) | -0.502 (inactive) | -5.4e-05 (inactive) | 0.00631 (inactive) | inactive | -4.12% (inactive)
CCCC(=O)Nc1sc2c(c1C#N)CCCC2 | 385 | 7.8% (inactive) | -83.9% (inactive) | 110 | -0.165 | 0.756 | -2.32 | 3.56% (inactive) | -0.445 (inactive) | -0.000372 (inactive) | 0.00647 (inactive) | inactive | -10.7% (inactive)
C=CCNc1nc(-c2cccc(OC)c2O)nc2ccccc12 | 347 | 5.6% (inactive) | -92.9% (inactive) | 101 | -0.736 | 0.355 | 1.19 | 7.01% (inactive) | -0.415 (inactive) | -0.000104 (inactive) | 0.00503 (inactive) |  | 1.52% (inactive)
COCCOC(=O)C1=C(C)OC(N)=C(C#N)C1c1ccco1 (centres undefined) | 364 | -7.8% (inactive) | -269% (inactive) | 165 | -0.623 | -0.763 | 1.29 | -13.5% (inactive) | -0.406 (inactive) | -4.7e-05 (inactive) | 0.00481 (inactive) | inactive | 20.2% (inactive)
COc1ccc(/C(O)=C2/C(=O)C(=O)N(CCN3CCOCC3)C2c2ccccn2)cc1OC (centres undefined) | 409 | -7.4% (inactive) | -125% (inactive) | 158 | 1.75 | -1.41 | 1.12 | 15.8% (inactive) | -0.419 (inactive) | -9.3e-05 (inactive) | 0.00847 (inactive) |  | 6.74% (inactive)
Cc1ccc(/C=c2\sc3n(c2=O)CN(c2ccc(Br)cc2)CN=3)o1 | 367 | -0.5% (inactive) | -127% (inactive) | 137 | 1.52 | -1.23 | -1.08 | 22.7% (inactive) | -0.389 (inactive) | -1.9e-05 (inactive) | 0.00432 (inactive) | inactive | -6.84% (inactive)
Oc1ccc(Br)cc1CNn1cnnc1 | 501 | -5.8% (inactive) | -3.9% (inactive) | 122 | -0.232 | 1.89 | 1.27 | -1.75% (inactive) | -0.454 (inactive) | -2.5e-06 (inactive) | 0.0058 (inactive) | inactive | 16.1% (inactive)

— PubChem BioAssay
